Reference: ChEMBL document CHEMBL3124772, “Design, synthesis, and evaluation of conformationally restricted acetanilides as potent and selective β3 adrenergic receptor agonists for the treatment of overactive bladder” (J Med Chem, 2014)
Each block holds one compound with its values, some of them ahead of it.

Columns and labels:
[1] = molecular target: Beta-3 adrenergic receptor (Rattus norvegicus, UniProt P26255); experiment: Agonist activity at rat beta-3 adrenergic receptor expressed in CHO cells assessed as increase in intracellular cAMP accumulation after 30 mins by time-resolved fluorescence assay; format: functional, cell-based
Method in brief: (§1)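 CHO cells stably transfected with cloned β3-AR, harvested after 3 days subculture with enzyme-free dissociation, 6000 cells in HBSS with 5 mM HEPES, 0.1% BSA and 0.6 mM IBMX. Ligand at 10⁻¹⁰ to 10⁻⁵ M final, 30 min room temperature with labeled cAMP antibody; LANCE TR-FRET read after 1 h detection, cAMP from standard curve.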

[2] = molecular target: Sodium channel protein type 5 subunit alpha (Homo sapiens, UniProt Q14524); experiment: Inhibition of human NaV1.5
Cytochrome P450 2C9 = Cytochrome P450 2C9 (Homo sapiens, UniProt P11712); experiment: Inhibition of CYP2C9 in human liver microsomes assessed as diclofenac alpha'-hydroxylation; format: ADME
[3] = Intrinsic clearance in human liver microsomes; format: ADME; settings: read-out: CLH
[4] = Fraction unbound in rhesus monkey plasma at 1 mg/kg, iv and 2 mg/kg, po; format: ADME, organism-based, Macaca mulatta
[5] = Apparent permeability in MDCK2 cells; format: ADME, cell-based, Canis lupus familiaris, MDCK-II; settings: dog, MDCK
[6] = Half life in rhesus monkey at 1 mg/kg, iv and 2 mg/kg, po; format: ADME, organism-based, Macaca mulatta; settings: in vivo
[7] = molecular target: Beta-3 adrenergic receptor (Macaca mulatta, UniProt Q28524); experiment: Agonist activity at rhesus monkey beta-3 adrenergic receptor expressed in CHO cells assessed as increase in intracellular cAMP accumulation after 30 mins by time-resolved fluorescence assay; format: functional, cell-based; method in brief: as §1
Chain of Beta-3 adrenergic receptor (Macaca mulatta, UniProt Q28524) (Q28524 whole entry, the tested form may be a part): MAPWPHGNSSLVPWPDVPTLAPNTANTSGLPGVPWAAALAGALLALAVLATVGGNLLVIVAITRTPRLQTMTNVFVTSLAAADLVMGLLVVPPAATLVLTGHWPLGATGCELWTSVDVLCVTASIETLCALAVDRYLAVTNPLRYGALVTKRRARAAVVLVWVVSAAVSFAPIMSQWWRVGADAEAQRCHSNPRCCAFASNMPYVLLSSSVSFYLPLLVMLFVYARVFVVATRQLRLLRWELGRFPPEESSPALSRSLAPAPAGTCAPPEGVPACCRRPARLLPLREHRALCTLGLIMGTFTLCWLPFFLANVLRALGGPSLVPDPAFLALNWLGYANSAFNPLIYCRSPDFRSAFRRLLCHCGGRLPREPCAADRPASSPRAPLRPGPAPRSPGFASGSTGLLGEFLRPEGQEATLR

Plasma [8] = experiment: Unbound plasma concentration in acetic acid-induced Sprague-Dawley rat bladder hyperactivity model at 3 mg/kg, iv administered as 1 to 2 hrs infusion; format: ADME, organism-based; design: dose 3 mg/kg, route intravenous; settings: in vivo
[9] = Half life in Sprague-Dawley rat at 1 mg/kg, iv and 2 mg/kg, po; format: ADME, organism-based; settings: in vivo
[10] = molecular target: Beta-3 adrenergic receptor (Canis lupus familiaris) (UniProt O02662); experiment: Agonist activity at dog beta-3 adrenergic receptor expressed in CHO cells assessed as increase in intracellular cAMP accumulation at 10^-10 to 10^-5 M after 30 mins by time-resolved fluorescence assay relative to R-(-)isoproterenol; format: functional, cell-based; method in brief: as §1
Plasma [11] = experiment: Unbound plasma concentration in acetic acid-induced Sprague-Dawley rat bladder hyperactivity model at 1 mg/kg, iv administered as 1 to 2 hrs infusion; format: ADME, organism-based; design: dose 1 mg/kg, route intravenous; settings: in vivo
[12] = Half life in Beagle dog at 1 mg/kg, iv and 2 mg/kg, po; format: ADME, organism-based, Canis lupus familiaris; settings: in vivo
[13] = Oral bioavailability in rhesus monkey at 2 mg/kg; format: ADME, organism-based, Macaca mulatta; settings: in vivo
[14] = molecular target: Beta-3 adrenergic receptor (Macaca mulatta) (UniProt Q28524); experiment: Agonist activity at rhesus monkey beta-3 adrenergic receptor expressed in CHO cells assessed as increase in intracellular cAMP accumulation at 10^-10 to 10^-5 M after 30 mins by time-resolved fluorescence assay relative to R-(-)isoproterenol; format: functional, cell-based; method in brief: as §1
Chain of Beta-3 adrenergic receptor (Macaca mulatta) (Q28524 whole entry): as the sequence (Q28524 whole entry, the tested form may be a part) above

[15] = Intrinsic clearance in monkey liver microsomes; format: ADME, Macaca mulatta, Microsome; settings: rhesus monkey, read-out: CLH
[16] = molecular target: Beta-2 adrenergic receptor (Homo sapiens, UniProt P07550); experiment: Displacement of [125I]-cyanopindolol from recombinant human beta-2 adrenergic receptor expressed in CHO cell membranes after 1 hr by scintillation counting analysis
[17] = Fraction unbound in Sprague-Dawley rat plasma at 1 mg/kg, iv and 2 mg/kg, po; format: ADME, organism-based; settings: Sprague-Dawley, plasma
[18] = Oral bioavailability in Sprague-Dawley rat at 2 mg/kg; format: ADME, organism-based; settings: in vivo
[19] = Intrinsic clearance in rat liver microsomes; format: ADME; settings: read-out: CLH
Cytochrome P450 2D6 = Cytochrome P450 2D6 (Homo sapiens, UniProt P10635); experiment: Inhibition of CYP2D6 in human liver microsomes assessed as dextromethorphan O-demethylation; format: ADME
Chain of Cytochrome P450 2D6 (P10635 whole entry): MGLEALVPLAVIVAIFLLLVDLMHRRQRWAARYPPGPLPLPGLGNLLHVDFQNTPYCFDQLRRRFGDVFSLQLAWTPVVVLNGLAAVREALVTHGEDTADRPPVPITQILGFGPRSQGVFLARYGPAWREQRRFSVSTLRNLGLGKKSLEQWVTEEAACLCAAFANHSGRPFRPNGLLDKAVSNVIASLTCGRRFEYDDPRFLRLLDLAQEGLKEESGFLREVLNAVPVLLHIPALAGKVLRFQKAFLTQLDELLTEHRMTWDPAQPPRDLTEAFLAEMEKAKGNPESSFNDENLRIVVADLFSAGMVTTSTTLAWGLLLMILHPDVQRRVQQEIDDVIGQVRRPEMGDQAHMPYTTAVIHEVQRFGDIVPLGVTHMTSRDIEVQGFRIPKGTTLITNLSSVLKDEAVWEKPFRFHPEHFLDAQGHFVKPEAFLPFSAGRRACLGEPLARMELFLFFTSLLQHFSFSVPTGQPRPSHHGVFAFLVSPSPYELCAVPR

[20] = molecular target: T1, Beta-3 adrenergic receptor (Homo sapiens, UniProt P13945); experiment: Agonist activity at human beta-3 adrenergic receptor expressed in CHO cells assessed as increase in intracellular cAMP accumulation after 30 mins by time-resolved fluorescence assay; format: functional, cell-based; method in brief: as §1
Target sequence in this assay (P13945 whole entry, the tested form may be a part): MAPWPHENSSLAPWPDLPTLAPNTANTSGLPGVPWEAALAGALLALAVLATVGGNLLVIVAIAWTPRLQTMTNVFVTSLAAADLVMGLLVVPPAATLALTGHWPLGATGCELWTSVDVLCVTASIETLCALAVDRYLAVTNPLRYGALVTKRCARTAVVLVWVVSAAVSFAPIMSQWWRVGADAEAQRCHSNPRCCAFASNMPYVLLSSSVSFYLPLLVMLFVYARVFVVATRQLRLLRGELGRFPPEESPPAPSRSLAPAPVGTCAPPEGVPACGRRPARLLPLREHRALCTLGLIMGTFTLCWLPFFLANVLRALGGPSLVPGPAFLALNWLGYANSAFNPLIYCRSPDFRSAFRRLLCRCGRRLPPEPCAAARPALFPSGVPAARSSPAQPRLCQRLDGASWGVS

Rattus norvegicus [21] = experiment: Reduction of micturition pressure at 1.2 uM unbound plasma level in acetic acid-induced Sprague-Dawley rat bladder hyperactivity model at 10 mg/kg, iv administered as 1 to 2 hrs infusion relative to vehicle-treated control; format: functional; design: scale not given: the % may be the effect or the level left
[22] = molecular target: Beta-3 adrenergic receptor (Rattus norvegicus) (UniProt P26255); experiment: Agonist activity at rat beta-3 adrenergic receptor expressed in CHO cells assessed as increase in intracellular cAMP accumulation at 10^-10 to 10^-5 M after 30 mins by time-resolved fluorescence assay relative to R-(-)isoproterenol; format: functional, cell-based; method in brief: as §1
Rattus norvegicus [23] = experiment: Reduction of micturition pressure in iv dosed acetic acid-induced Sprague-Dawley rat bladder hyperactivity model administered as 1 to 2 hrs infusion; format: functional, organism-based
[24] = Plasma clearance in rhesus monkey at 1 mg/kg, iv and 2 mg/kg, po; format: ADME, organism-based, Macaca mulatta
Plasma [25] = experiment: Unbound plasma concentration in acetic acid-induced Sprague-Dawley rat bladder hyperactivity model at 10 mg/kg, iv administered as 1 to 2 hrs infusion; format: ADME, organism-based; design: dose 10 mg/kg, route intravenous; settings: in vivo
[26] = Plasma clearance in Beagle dog at 1 mg/kg, iv and 2 mg/kg, po; format: ADME, organism-based, Canis lupus familiaris
[27] = Plasma clearance in Sprague-Dawley rat at 1 mg/kg, iv and 2 mg/kg, po; format: ADME, organism-based
[28] = Lipophilicity, log D of the compound at pH 7.3; format: physicochemical; settings: buffer
[29] = Intrinsic clearance in dog liver microsomes; format: ADME, Canis lupus familiaris; settings: read-out: CLH
[30] = Fraction unbound in Beagle dog plasma at 1 mg/kg, iv and 2 mg/kg, po; format: ADME, organism-based, Canis lupus familiaris
[31] = molecular target: Beta-3 adrenergic receptor (Canis lupus familiaris, UniProt O02662); experiment: Agonist activity at dog beta-3 adrenergic receptor expressed in CHO cells assessed as increase in intracellular cAMP accumulation after 30 mins by time-resolved fluorescence assay; format: functional, cell-based; method in brief: as §1
[32] = molecular target: Beta-1 adrenergic receptor (Homo sapiens, UniProt P08588); experiment: Displacement of [125I]-cyanopindolol from recombinant human beta-1 adrenergic receptor expressed in CHO cell membranes after 1 hr by scintillation counting analysis
[33] = molecular target: Voltage-dependent L-type calcium channel subunit alpha-1C (Homo sapiens, UniProt Q13936); experiment: Displacement of [3H]-diltiazem from human CaV1.2
Chain of Voltage-dependent L-type calcium channel subunit alpha-1C (Q13936 whole entry): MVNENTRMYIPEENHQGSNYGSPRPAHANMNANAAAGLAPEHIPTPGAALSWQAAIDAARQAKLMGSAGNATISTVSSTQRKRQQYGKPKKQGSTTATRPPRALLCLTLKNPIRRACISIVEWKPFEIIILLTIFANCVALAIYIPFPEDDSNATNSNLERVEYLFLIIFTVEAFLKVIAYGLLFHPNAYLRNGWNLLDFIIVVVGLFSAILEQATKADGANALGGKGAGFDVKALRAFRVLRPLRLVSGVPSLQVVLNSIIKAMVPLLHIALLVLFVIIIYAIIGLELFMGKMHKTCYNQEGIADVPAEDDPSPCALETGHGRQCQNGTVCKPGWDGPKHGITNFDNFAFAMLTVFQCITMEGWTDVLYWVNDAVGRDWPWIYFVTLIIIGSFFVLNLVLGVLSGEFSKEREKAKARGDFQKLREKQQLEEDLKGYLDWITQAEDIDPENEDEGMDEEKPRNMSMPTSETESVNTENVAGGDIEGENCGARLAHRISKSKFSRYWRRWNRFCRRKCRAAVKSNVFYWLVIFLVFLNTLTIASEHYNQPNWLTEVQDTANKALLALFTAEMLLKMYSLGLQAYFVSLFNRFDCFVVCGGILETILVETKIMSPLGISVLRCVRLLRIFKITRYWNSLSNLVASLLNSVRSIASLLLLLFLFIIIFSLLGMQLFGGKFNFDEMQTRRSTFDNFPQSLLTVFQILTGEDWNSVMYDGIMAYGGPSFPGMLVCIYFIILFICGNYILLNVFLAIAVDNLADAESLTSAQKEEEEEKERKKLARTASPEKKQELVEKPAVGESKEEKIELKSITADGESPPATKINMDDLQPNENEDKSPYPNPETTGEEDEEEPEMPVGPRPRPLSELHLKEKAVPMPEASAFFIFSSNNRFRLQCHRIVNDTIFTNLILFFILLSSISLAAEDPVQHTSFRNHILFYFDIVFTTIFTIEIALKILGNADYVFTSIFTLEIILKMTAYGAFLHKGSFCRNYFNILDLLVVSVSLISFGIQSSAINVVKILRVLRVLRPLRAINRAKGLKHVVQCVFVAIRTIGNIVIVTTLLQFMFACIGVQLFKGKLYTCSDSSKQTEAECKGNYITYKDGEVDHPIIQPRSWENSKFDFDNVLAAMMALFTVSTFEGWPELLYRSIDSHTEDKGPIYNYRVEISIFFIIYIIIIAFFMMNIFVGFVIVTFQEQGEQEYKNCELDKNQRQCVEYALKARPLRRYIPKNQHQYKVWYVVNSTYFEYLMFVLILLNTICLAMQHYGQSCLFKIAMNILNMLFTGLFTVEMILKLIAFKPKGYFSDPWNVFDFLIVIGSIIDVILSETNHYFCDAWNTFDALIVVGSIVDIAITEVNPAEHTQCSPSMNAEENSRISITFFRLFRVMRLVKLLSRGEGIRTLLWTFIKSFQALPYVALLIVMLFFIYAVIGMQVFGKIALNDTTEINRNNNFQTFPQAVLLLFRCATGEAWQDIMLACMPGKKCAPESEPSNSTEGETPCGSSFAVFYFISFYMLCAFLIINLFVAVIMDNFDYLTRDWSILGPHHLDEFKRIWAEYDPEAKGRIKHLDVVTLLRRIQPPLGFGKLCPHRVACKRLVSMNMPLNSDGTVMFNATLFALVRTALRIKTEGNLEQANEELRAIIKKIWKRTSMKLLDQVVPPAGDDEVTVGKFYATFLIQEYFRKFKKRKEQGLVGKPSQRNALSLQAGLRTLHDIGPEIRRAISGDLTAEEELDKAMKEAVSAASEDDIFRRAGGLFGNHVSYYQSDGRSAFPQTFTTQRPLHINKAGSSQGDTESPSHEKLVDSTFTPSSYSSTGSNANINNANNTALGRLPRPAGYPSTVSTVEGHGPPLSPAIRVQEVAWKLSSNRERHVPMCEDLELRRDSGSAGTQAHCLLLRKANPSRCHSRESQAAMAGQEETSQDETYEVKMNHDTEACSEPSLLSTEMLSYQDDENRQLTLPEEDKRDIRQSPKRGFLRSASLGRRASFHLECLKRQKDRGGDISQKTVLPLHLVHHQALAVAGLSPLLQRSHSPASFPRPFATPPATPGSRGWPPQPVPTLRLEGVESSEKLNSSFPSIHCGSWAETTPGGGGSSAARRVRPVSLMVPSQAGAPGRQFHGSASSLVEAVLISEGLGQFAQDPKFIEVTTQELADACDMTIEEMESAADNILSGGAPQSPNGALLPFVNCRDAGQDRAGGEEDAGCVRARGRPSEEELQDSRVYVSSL

[34] = molecular target: T1, Beta-3 adrenergic receptor; experiment: Agonist activity at human beta-3 adrenergic receptor expressed in CHO cells assessed as increase in intracellular cAMP accumulation at 10^-10 to 10^-5 M after 30 mins by time-resolved fluorescence assay relative to R-(-)isoproterenol; format: functional, cell-based; method in brief: as §1
Target sequence in this assay (P13945 whole entry, looked up, the tested form may be a part): as the sequence (P13945 whole entry, the tested form may be a part) above

Cytochrome P450 3A4 = Cytochrome P450 3A4 (Homo sapiens, UniProt P08684); experiment: Inhibition of CYP3A4 in human liver microsomes assessed as testosterone 6beta-hydroxylation; format: ADME
Chain of Cytochrome P450 3A4 (P08684 whole entry): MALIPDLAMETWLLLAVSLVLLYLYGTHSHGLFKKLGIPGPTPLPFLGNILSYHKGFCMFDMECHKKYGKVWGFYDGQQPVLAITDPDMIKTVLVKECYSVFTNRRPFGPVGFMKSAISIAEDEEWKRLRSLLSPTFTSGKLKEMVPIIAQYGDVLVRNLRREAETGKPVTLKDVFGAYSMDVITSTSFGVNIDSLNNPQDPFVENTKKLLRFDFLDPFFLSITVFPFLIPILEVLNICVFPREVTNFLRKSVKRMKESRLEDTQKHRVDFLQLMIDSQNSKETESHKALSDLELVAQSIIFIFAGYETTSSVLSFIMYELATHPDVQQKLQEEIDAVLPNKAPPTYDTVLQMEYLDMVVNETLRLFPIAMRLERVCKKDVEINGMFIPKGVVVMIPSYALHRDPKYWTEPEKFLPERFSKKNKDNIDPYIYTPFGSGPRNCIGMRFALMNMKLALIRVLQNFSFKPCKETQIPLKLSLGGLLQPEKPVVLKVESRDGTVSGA

[35] = Oral bioavailability in Beagle dog at 2 mg/kg; format: ADME, organism-based, Canis lupus familiaris; settings: in vivo
[36] = molecular target: Sodium-dependent serotonin transporter (Homo sapiens, UniProt P31645); experiment: Inhibition of human SERT expressed in HEK293 cells incubated for 30 mins prior to fluorescent substrate addition measured after 30 mins by fluorescent dye uptake assay; format: cell-based
Chain of Sodium-dependent serotonin transporter (P31645 whole entry): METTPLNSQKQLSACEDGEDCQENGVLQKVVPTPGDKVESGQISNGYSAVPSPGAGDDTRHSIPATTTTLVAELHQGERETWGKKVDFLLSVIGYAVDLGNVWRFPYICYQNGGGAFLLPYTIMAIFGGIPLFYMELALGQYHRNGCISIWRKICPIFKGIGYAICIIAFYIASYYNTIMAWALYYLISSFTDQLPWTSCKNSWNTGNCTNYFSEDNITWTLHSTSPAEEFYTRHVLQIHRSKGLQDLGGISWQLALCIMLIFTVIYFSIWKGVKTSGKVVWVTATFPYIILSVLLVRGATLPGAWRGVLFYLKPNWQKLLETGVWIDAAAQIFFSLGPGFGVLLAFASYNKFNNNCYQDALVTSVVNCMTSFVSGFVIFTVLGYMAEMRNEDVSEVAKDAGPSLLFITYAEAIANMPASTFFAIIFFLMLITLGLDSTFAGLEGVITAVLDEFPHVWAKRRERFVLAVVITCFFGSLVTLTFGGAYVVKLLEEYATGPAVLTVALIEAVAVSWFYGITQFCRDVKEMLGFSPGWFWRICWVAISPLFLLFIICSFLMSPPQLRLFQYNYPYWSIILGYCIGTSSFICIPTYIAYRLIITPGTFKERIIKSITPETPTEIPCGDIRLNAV
Method in brief: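 HEK293 stably expressing human SERT, 20000 cells/well plated overnight at 37 °C, then in HBSS with 20 mM HEPES and 0.1% BSA. Compound added from 100× DMSO stock, 30 min at 37 °C, then fluorescent transporter substrate for 30 more min. Fluorescence read at 440/520 nm, normalized to DMSO (0%) and 10 μM fluoxetine (100%), four-parameter fit for IC50.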

[37] = molecular target: Voltage-gated inwardly rectifying potassium channel KCNH2 (Homo sapiens, UniProt Q12809); experiment: Inhibition of human ERG
Homo sapiens = organism: Homo sapiens; experiment: Selectivity ratio of IC50 for human SERT to EC50 for human beta-3 adrenergic receptor
Rattus norvegicus [38] = experiment: Reduction of micturition pressure at 27 uM unbound plasma level in acetic acid-induced Sprague-Dawley rat bladder hyperactivity model at 10 mg/kg, iv administered as 1 to 2 hrs infusion relative to vehicle-treated control; format: functional; design: scale not given: the % may be the effect or the level left
[39] = Plasma clearance in rhesus monkey at 3 mg/kg, iv; format: ADME, organism-based, Macaca mulatta; design: dose 3 mg/kg, route intravenous
[40] = Half life in Beagle dog at 3 mg/kg, iv; format: ADME, organism-based, Canis lupus familiaris; design: dose 3 mg/kg, route intravenous; settings: in vivo
[41] = Oral bioavailability in rhesus monkey at 10 mg/kg; format: ADME, organism-based, Macaca mulatta; settings: in vivo
[42] = Half life in rhesus monkey at 3 mg/kg, iv; format: ADME, organism-based, Macaca mulatta; design: dose 3 mg/kg, route intravenous; settings: in vivo
[43] = Plasma clearance in Beagle dog at 3 mg/kg, iv; format: ADME, organism-based, Canis lupus familiaris; design: dose 3 mg/kg, route intravenous
[44] = Fraction unbound in rhesus monkey plasma at 3 mg/kg, iv; format: ADME, organism-based, Macaca mulatta; design: dose 3 mg/kg, route intravenous
[45] = Fraction unbound in Beagle dog plasma at 3 mg/kg, iv; format: ADME, organism-based, Canis lupus familiaris; design: dose 3 mg/kg, route intravenous
[46] = Half life in Sprague-Dawley rat at 3 mg/kg, iv; format: ADME, organism-based; design: dose 3 mg/kg, route intravenous; settings: in vivo
[47] = Plasma clearance in Sprague-Dawley rat at 3 mg/kg, iv; format: ADME, organism-based; design: dose 3 mg/kg, route intravenous
[48] = Fraction unbound in Sprague-Dawley rat plasma at 3 mg/kg, iv; format: ADME, organism-based; design: dose 3 mg/kg, route intravenous

EC50 [1]: 27.6 nM
IC50 (Cytochrome P450 2C9): > 100 µM
CLint scaled [3]: < 10 mL/min/kg
fraction unbound [4]: 1
Papp [5]: 13 ×10⁻⁶ cm/s
half-life [6]: 120 min
EC50 [7]: 2 nM
Cp(f) (Plasma [8]): 0.26 µM
half-life [9]: 120 min
Activity [10]: 82%
Cp(f) (Plasma [11]): 0.09 µM
half-life [12]: 360 min
bioavailability [13]: 8%
Activity [14]: 98%
CLint scaled [15]: 205 mL/min/kg
IC50 [16]: > 20 µM
fraction unbound [17]: 0.19
bioavailability [18]: 41%
CLint scaled [19]: < 15 mL/min/kg
IC50 (Cytochrome P450 2D6): 78.8 µM
EC50 [20]: 1.36 nM
Activity [22]: 89%
clearance [24]: 36 mL/min/kg
Cp(f) (Plasma [25]): 1.17 µM
clearance [26]: 27 mL/min/kg
clearance [27]: 33 mL/min/kg
logD [28]: 0.9
CLint scaled [29]: < 10 mL/min/kg
fraction unbound [30]: 0.7
EC50 [31]: 5 nM
IC50 [32]: > 20 µM
Activity [34]: 103%
IC50 (Cytochrome P450 3A4): > 100 µM
bioavailability [35]: 67%
IC50 [36]: 422 nM
Compound: O=C(Nc1ccc(C[C@@H]2CC[C@H]([C@H](O)c3cccnc3)N2)cc1)[C@@H]1CCc2scnc21
IC50 [2]: > 30 µM
Activity (Rattus norvegicus [21]): 59%
Activity (Rattus norvegicus [23]): Dose-dependent effect
IC50 [33]: > 30 µM

EC50 [1]: 434 nM
IC50 (Cytochrome P450 2C9): > 100 µM
CLint scaled [3]: 19 mL/min/kg
fraction unbound [4]: 1
Papp [5]: 6 ×10⁻⁶ cm/s
half-life [6]: 240 min
EC50 [7]: 4.7 nM
Cp(f) (Plasma [8]): 7.6 µM
half-life [9]: 180 min
Activity [10]: 86%
Cp(f) (Plasma [11]): 2 µM
half-life [12]: 480 min
bioavailability [13]: 11%
Activity [14]: 93%
Ratio IC50/EC50 (Homo sapiens): 243
CLint scaled [15]: 261 mL/min/kg
IC50 [16]: > 20 µM
fraction unbound [17]: 0.36
bioavailability [18]: 35%
CLint scaled [19]: 55 mL/min/kg
IC50 (Cytochrome P450 2D6): > 100 µM
EC50 [20]: 3.7 nM
Activity [22]: 98%
clearance [24]: 36 mL/min/kg
Cp(f) (Plasma [25]): 26.8 µM
clearance [26]: 34 mL/min/kg
clearance [27]: 24 mL/min/kg
logD [28]: 0.9
CLint scaled [29]: 31 mL/min/kg
fraction unbound [30]: 0.7
EC50 [31]: 22 nM
IC50 [32]: > 20 µM
Activity [34]: 84%
IC50 (Cytochrome P450 3A4): > 100 µM
bioavailability [35]: 100%
IC50 [36]: 898 nM
Compound: O=C(Nc1ccc(C[C@@H]2CC[C@H]([C@H](O)c3cccnc3)N2)cc1)[C@@H]1CCc2ccnn21
IC50 [2]: > 30 µM
IC50 [37]: > 30 µM
Activity (Rattus norvegicus [23]): Dose-dependent effect
IC50 [33]: > 30 µM
Activity (Rattus norvegicus [38]): 69%

clearance [39]: 19 mL/min/kg
half-life [40]: 840 min
bioavailability [41]: 4%
half-life [42]: 540 min
clearance [43]: 20 mL/min/kg
fraction unbound [44]: 0.02
fraction unbound [45]: 0.02
half-life [46]: 480 min
clearance [47]: 62 mL/min/kg
logD [28]: 4.6
fraction unbound [48]: 0.02
Compound: O=S(=O)(Nc1ccc(CCNC[C@H](O)c2cccnc2)cc1)c1ccc(-c2nc(-c3ccc(C(F)(F)F)cc3)cs2)cc1
